Laboratory results from ChEMBL document CHEMBL3085677, “Novel coumarin-3-carboxamides bearing N-benzylpiperidine moiety as potent acetylcholinesterase inhibitors” (Eur J Med Chem, 2013).
Activity calls are given as the source filed them. No cut-off for these calls is given here.

Columns and labels:
Acetylcholinesterase = Acetylcholinesterase (Electrophorus electricus, UniProt O42275); test: Inhibition of electric eel AChE using acetylcholine as substrate preincubated for 15 mins prior to substrate addition by Ellman's method
Acetylcholinesterase, sequence (O42275 whole entry): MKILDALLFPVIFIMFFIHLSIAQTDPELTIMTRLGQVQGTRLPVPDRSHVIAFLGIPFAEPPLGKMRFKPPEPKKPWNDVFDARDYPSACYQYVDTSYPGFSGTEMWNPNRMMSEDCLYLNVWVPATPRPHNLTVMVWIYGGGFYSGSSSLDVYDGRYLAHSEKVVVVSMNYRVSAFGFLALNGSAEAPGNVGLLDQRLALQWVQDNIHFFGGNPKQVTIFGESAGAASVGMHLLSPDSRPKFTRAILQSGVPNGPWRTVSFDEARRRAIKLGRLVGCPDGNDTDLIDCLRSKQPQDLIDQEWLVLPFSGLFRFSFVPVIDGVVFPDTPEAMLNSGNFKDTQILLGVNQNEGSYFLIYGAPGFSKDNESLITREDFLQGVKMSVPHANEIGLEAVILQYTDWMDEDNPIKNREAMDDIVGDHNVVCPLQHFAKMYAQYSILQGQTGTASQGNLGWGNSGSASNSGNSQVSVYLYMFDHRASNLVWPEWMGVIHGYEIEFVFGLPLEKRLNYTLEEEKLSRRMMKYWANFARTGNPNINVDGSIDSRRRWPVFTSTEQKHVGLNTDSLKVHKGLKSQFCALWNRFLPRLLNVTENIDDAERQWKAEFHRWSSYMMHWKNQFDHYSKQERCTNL

Cholinesterase = Cholinesterase (Equus caballus, UniProt P81908); test: Inhibition of equine serum BChE using butyrylthiocholine iodide as substrate preincubated for 15 mins prior to substrate addition by Ellman's method
Cholinesterase, sequence (P81908 whole entry): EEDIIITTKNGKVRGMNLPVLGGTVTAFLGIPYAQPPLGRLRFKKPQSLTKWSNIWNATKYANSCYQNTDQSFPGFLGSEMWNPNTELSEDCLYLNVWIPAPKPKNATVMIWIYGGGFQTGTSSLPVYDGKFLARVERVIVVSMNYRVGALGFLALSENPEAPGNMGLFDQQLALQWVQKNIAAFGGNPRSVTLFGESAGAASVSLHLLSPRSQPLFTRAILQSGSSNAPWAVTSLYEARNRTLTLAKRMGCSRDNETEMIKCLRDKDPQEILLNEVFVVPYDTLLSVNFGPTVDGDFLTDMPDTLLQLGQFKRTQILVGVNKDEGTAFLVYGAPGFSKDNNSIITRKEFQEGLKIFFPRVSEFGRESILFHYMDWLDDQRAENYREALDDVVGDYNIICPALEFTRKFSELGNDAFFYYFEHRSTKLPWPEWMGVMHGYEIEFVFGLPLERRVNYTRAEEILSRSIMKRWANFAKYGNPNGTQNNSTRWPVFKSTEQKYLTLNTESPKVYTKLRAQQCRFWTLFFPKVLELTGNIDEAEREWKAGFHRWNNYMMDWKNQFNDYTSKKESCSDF
Outline: (§1)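 Ellman-type assay at 25 °C with eel AChE (Type V-S) or equine serum BuChE, added as a 2.5 unit/mL enzyme solution. Medium was 0.1 M phosphate buffer pH 8.0 with DTNB added from a 0.01 M solution. Inhibitor was preincubated 15 min before acetylthiocholine or butyrylthiocholine iodide. ΔA412 was read over 6 min, corrected against a non-enzymatic blank. Five concentrations in triplicate gave 20–80% inhibition. IC50 came graphically from log-concentration curves, mean of three experiments; SI = IC50 BuChE/IC50 AChE.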

PC-12 = test: Protection against H2O2-induced cell death in rat PC12 cells pretreated at 1 to 100 uM for 3 hrs before H2O2 challenge using DAPI staining method; type: functional, cell-based
Outline: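 Rat PC12 cells grown in RPMI 1640 with 10% FCS and penicillin/streptomycin, plated at 10^4 cells/well. Held 2 days serum-free, then given NGF 50 ng/ml for 5 days until neurites formed. Pretreated 3 h at three compound levels before H2O2 challenge. Apoptosis judged by DAPI added to live cells for 20 min. Viability read by MTT after 24 h.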

[1] = Cytotoxicity against rat PC12 cells at 1 to 100 uM after 24 hrs by MTT assay; type: cell-based; conditions: pc-12, 24 h
[2] = Selectivity index, ratio of IC50 for equine serum BChE to IC50 for electric eel AChE; outline: as §1
[3] = molecular target: Acetylcholinesterase (Electrophorus electricus) (UniProt O42275); test: Ratio of donepezil IC50 to compound IC50 for electric eel AChE using acetylcholine as substrate preincubated for 15 mins prior to substrate addition by Ellman's method
Acetylcholinesterase (Electrophorus electricus), sequence (O42275 24-633 limits assumed): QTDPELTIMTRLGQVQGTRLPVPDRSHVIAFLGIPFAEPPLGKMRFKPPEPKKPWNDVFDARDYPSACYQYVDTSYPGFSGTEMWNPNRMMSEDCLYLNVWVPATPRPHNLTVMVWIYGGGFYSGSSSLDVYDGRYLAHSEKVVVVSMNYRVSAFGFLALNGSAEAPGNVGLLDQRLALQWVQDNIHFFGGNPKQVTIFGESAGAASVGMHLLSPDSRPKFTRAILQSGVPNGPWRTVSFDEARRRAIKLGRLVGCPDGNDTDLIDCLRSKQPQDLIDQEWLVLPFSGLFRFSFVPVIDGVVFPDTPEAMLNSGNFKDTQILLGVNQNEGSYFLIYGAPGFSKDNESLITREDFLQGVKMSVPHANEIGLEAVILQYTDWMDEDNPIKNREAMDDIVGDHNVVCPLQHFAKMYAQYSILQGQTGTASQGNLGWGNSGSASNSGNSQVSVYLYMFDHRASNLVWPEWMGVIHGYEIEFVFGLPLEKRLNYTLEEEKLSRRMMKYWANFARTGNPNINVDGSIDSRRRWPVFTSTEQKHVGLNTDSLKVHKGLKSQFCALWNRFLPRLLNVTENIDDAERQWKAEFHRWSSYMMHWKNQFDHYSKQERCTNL

[4] = molecular target: Acetylcholinesterase (Electrophorus electricus) (UniProt O42275); test: Mixed-type inhibition of electric eel AChE using acetylcholine as substrate by Lineweaver-Burk plot method
Outline: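 Kinetics used eel AChE with inhibitor fixed at 0.357, 3.57 or 11.9 nM. Initial velocities were measured across several acetylthiocholine concentrations. Reciprocal velocity (1/v) was plotted against 1/[ATCh] (double-reciprocal plot).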

Row | Compound | IC50 (Acetylcholinesterase) [nM] | IC50 (Cholinesterase) [nM] | Activity (PC-12) | Activity [1] | Ratio IC50 [2] | Ratio IC50 [3] | inhibition [4]
1 | O=C(NCCC1CCN(Cc2ccccc2)CC1)c1cc2cc(Br)ccc2oc1=O | 2 | 420 | Active | Non-toxic | 210 | – | –
2 | COc1ccc2cc(C(=O)NCCC3CCN(Cc4ccccc4)CC3)c(=O)oc2c1 | 5 | 357 | Active | Non-toxic | 71 | – | –
3 | O=C(NCCC1CCN(Cc2ccccc2)CC1)c1cc2ccc(O)cc2oc1=O | 143 | 46000 | – | – | 321 | – | –
4 | O=C(NC1CCN(Cc2ccccc2)CC1)c1cc2cc(Br)ccc2oc1=O | 30 | 42000 | – | – | 1400 | – | –
5 | COc1ccc2cc(C(=O)NC3CCN(Cc4ccccc4)CC3)c(=O)oc2c1 | 183 | 27000 | – | – | 147 | – | –
6 | O=C(NCCC1CCN(Cc2ccccc2)CC1)c1cc2ccccc2oc1=O | 26 | 371 | – | – | 14 | – | –
7 | COc1cccc2cc(C(=O)NCCC3CCN(Cc4ccccc4)CC3)c(=O)oc12 | 2 | 18000 | – | – | 9000 | – | –
8 | O=C(NCCC1CCN(Cc2ccccc2)CC1)c1cc2cc([N+](=O)[O-])ccc2oc1=O | 0.3 | 7900 | Active | Non-toxic | 26300 | 46 | Active
9 | O=C(NC1CCN(Cc2ccccc2)CC1)c1cc2cc([N+](=O)[O-])ccc2oc1=O | 430 | 22000 | – | – | 51 | – | –
10 | O=C(NC1CCN(Cc2ccccc2)CC1)c1cc2ccccc2oc1=O | 1200 | 17000 | – | – | 14 | – | –
11 | O=C(NCCC1CCN(Cc2ccccc2)CC1)c1cc2cc(O)ccc2oc1=O | 70 | 15600 | – | – | 222 | – | –
12 | COc1cccc2cc(C(=O)NC3CCN(Cc4ccccc4)CC3)c(=O)oc12 | 633 | 20000 | – | – | 32 | – | –
13 | O=C(NC1CCN(Cc2ccccc2)CC1)c1cc2ccc(O)cc2oc1=O | 1700 | 55000 | – | – | 32 | – | –
